Assay [1] has as its system Human alphaherpesvirus 1. The experiment in a line: Antiviral activity against HSV1 at 50 uM. To be noted: Human alphaherpesvirus 1, ACR-29. Format: functional. The gist of the method: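 Vero cells (DMEM, 2% heat-inactivated FBS, 8% calf serum) were infected with HSV-1 strain ACR-29 at 1 PFU/cell for 2 h at 37 °C. The inoculum was then replaced with medium containing compound at 50 µM. After 3 days at 37 °C in 5% CO₂, supernatant titre (TCID50/mL) was measured by endpoint dilution (Reed–Muench) against untreated controls. Means of triplicates.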

The test system of assay [2] is Vero. The experiment in a line: Selectivity index (CC50/EC50) in Vero cells. Format: functional. The gist of the method:
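Ratio of CC50 (uninfected Vero, 72 h exposure) to EC50 (HSV-1 ACR-29 virus-yield inhibition in Vero); the two were determined in parallel.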

For assay [3], the system named is Human alphaherpesvirus 1. The experiment in a line: Antiviral activity against HSV1 in vero cells. Format: functional, organism-based. To be noted: Human alphaherpesvirus 1, Vero. The gist of the method:
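Yield reduction: confluent Vero cells were infected with HSV-1 ACR-29 at moi 1 pfu/cell for 1 h at 37 °C, washed, then given medium with varying compound concentrations. At 20 h they were freeze-thawed three times and spun at 400g for 10 min at 4 °C. Titre was read by plaque assay under 1% methylcellulose for 72 h with crystal violet stain. EC50 is the concentration inhibiting virus yield by 50%.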

In assay [4] the test system is Vero. The experiment in a line: Cytotoxicity against Vero cells by MTT assay. To be noted: Chlorocebus sabaeus. It counts as functional. The gist of the method:
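Uninfected Vero monolayers were exposed to a range of compound concentrations for 72 h at 37 °C. MTT ([…]) was then added for 4 h at 37 °C, followed by 10% SDS/0.01 N HCl overnight. Absorbance was read at 540 nm against a 690 nm reference. CC50 is the concentration reducing host-cell viability by 50%.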
In general terms: Tetrazolium dyes change colour on reduction, which living cells bring about.

For assay [5], the system named is Human alphaherpesvirus 1. The experiment in a line: Antiviral activity against HSV1 at 10 uM. Format: functional. The following applies: Human alphaherpesvirus 1, ACR-29. The procedure, abridged:
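Vero cells (DMEM with 2% heat-inactivated FBS plus 8% calf serum) infected with HSV-1 strain ACR-29 at 1 PFU/cell for 2 h at 37 °C. The inoculum was replaced with medium containing compound at 10 µM; untreated infected controls got medium only. After 3 days at 37 °C in 5% CO2, supernatant titre was read by endpoint dilution (TCID50/mL, Reed-Muench). Values are means of triplicates.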

pEC50: −log10 of the molar value.

Broadly, the inhibition is the relative decrease from the control value, in per cent. Higher therefore signals strong suppression. As a reminder, the pEC50 is −log10 of the EC50, conventionally taken in molar units. One may read the CC50 as the concentration that lowers cell viability or growth by half. For the molecule `CCOC(=O)c1cn(COCCO)c2cc(Cl)ccc2c1=O`, the inhibition at 50 µM with Human alphaherpesvirus 1 [1] turned out to be 99%. The same molecule gave a Selectivity index in the assay with Vero [2] of 1375. Besides, the pEC50 in the assay with Human alphaherpesvirus 1 [3] was 6.06. In the assay with Vero [4], the CC50 was 1200 µM.
As for `Cc1ccc2c(=O)c(C(=O)O)cn(COCCO)c2c1`, the inhibition at 50 µM in the assay on Human alphaherpesvirus 1 [1] worked out at 79%.
Consider `O=C(O)c1cn(COCCO)c2cc(F)ccc2c1=O`, for which, in the assay on Human alphaherpesvirus 1 [1], the inhibition at 50 µM was determined as 97%. The molecule also displayed a Selectivity index with Vero [2] of more than 357. In the assay on Human alphaherpesvirus 1 [3], this molecule showed a pEC50 of 5.85. This molecule also came in with a CC50 in the assay on Vero [4] of more than 500 µM.
As to `O=C(O)c1cn(COCCO)c2cc([N+](=O)[O-])ccc2c1=O`, the inhibition at 50 µM with Human alphaherpesvirus 1 [1] stood at 77%.
Regarding `CCOC(=O)c1cn(COCCO)c2ccc(F)cc2c1=O`, the inhibition at 50 µM in the assay on Human alphaherpesvirus 1 [1] was determined as 97%. In addition, the Selectivity index in the assay with Vero [2] is on record as more than 217. In the assay with Human alphaherpesvirus 1 [3], this molecule had a pEC50 of 5.64. Moreover, the CC50 in the assay on Vero [4] was more than 500 µM.
Consider `COc1ccc2c(=O)c(C(=O)O)cn(COCCO)c2c1`, for which testing at 50 µM in the assay on Human alphaherpesvirus 1 [1] gave an inhibition of 79%.
Same read-out and setting: with `CCOC(=O)c1cn(COCCO)c2cc([N+](=O)[O-])ccc2c1=O` the figure was 77%.
With `Cc1ccc2c(c1)c(=O)c(C(=O)O)cn2COCCO`, the inhibition at 50 µM with Human alphaherpesvirus 1 [1] came to 93%. In the assay with Vero [2], this molecule registered a Selectivity index of more than 227. Moreover, the pEC50 in the assay on Human alphaherpesvirus 1 [3] was 5.66. This molecule also had a cytotoxic concentration (CC50) in the assay on Vero [4] of more than 500 µM.
Take `O=C(O)c1cn(COCCO)c2ccc(F)cc2c1=O`: in the assay with Human alphaherpesvirus 1 [1], the inhibition at 50 µM is 70%.
In turn, `O=C(O)c1cn(COCCO)c2ccc(Br)cc2c1=O` came in with an inhibition at 50 µM with Human alphaherpesvirus 1 [1] of 58%.
The same measure, in the same setting: the result for `CCOC(=O)c1cn(COCCO)c2cc(C)ccc2c1=O` reads 77%.
On the same count and under the same terms, with `CCOC(=O)c1cn(COCCO)c2ccc(Br)cc2c1=O` the figure was 84%.
Consider `CCOC(=O)c1cn(COCCO)c2ccc([N+](=O)[O-])cc2c1=O`, for which the inhibition at 50 µM in the assay on Human alphaherpesvirus 1 [1] stood at 95%. The molecule further yielded a Selectivity index in the assay on Vero [2] of 640. Further, in the assay with Human alphaherpesvirus 1 [3], the pEC50 is 5.82. The molecule further had a CC50 in the assay with Vero [4] of 960 µM.
Regarding `CCOC(=O)c1cn(COCCO)c2cc(OC)ccc2c1=O`, in the assay on Human alphaherpesvirus 1 [1], 50 µM produced 89% inhibition.
In the assay with Human alphaherpesvirus 1 [1], `O=C(O)c1cn(COCCO)c2cc(Cl)ccc2c1=O` registered an inhibition at 50 µM of 96%. In addition, in the assay on Vero [2], the Selectivity index is 1714. For the same molecule, the pEC50 in the assay with Human alphaherpesvirus 1 [3] is 6.15. This molecule showed a CC50 in the assay on Vero [4] of 1200 µM.
Regarding `CCOC(=O)c1cn(COCCO)c2ccc(C)cc2c1=O`, in the assay on Human alphaherpesvirus 1 [1], testing at 50 µM gave an inhibition of 82%.
For the molecule `O=C(O)c1cn(COCCO)c2ccc(Cl)cc2c1=O`, the inhibition at 50 µM in the assay on Human alphaherpesvirus 1 [1] is 98%. Also, the Selectivity index with Vero [2] is 1273. The molecule further showed a pEC50 in the assay with Human alphaherpesvirus 1 [3] of 5.96. The molecule also had a CC50 with Vero [4] of 1400 µM.
In the assay with Human alphaherpesvirus 1 [1], `O=C(O)c1cn(COCCO)c2ccc([N+](=O)[O-])cc2c1=O` yielded an inhibition at 50 µM of 70%.
Turning to `COc1ccc2c(c1)c(=O)c(C(=O)O)cn2COCCO`, testing at 50 µM with Human alphaherpesvirus 1 [1] gave an inhibition of 89%.
The same measure, in the same setting: with `CCOC(=O)c1cn(COCCO)c2cc(F)ccc2c1=O` the figure was 65%.
With `CCOC(=O)c1cn(COCCO)c2ccc(Cl)cc2c1=O`, in the assay with Human alphaherpesvirus 1 [1], the inhibition at 50 µM amounted to 97%. The same molecule gave a Selectivity index in the assay with Vero [2] of 1562. The molecule also gave a pEC50 in the assay on Human alphaherpesvirus 1 [3] of 6.10. The molecule also had a 50% cytotoxic concentration (CC50) with Vero [4] of 1250 µM.
Taken in the same sequence, the figures for `CCOC(=O)c1cn(COCCO)c2ccc(OC)cc2c1=O` were 99%, more than 156, 5.49 and more than 500 µM.
Take `Nc1nc2c(ncn2COCCO)c(=O)[nH]1` [ACYCLOVIR]: in the assay on Human alphaherpesvirus 1 [5], the inhibition at 10 µM worked out at 96%. Besides, in the assay on Vero [2], the Selectivity index amounted to 880. Also, in the assay on Human alphaherpesvirus 1 [3], the pEC50 is 5.96. This molecule also yielded a CC50 in the assay on Vero [4] of 960 µM.

The record behind these values is ChEMBL document CHEMBL1138118, “Synthesis and anti-HSV-1 activity of quinolonic acyclovir analogues” (Bioorg Med Chem Lett, 2006).
